This is an account of results in ChEMBL document CHEMBL3877310, “Rickettsia prowazekii methionine aminopeptidase as a promising target for the development of antibacterial agents” (Bioorg Med Chem, 2017).

For data set [1], the system named is Endothelial cell. Nature of the data set: Antibacterial activity against Rickettsia prowazekii str. Breinl infected in CD rat primary pulmonary vascular endothelial cells assessed as protection against bacterial infection by measuring restoration of host cell viability at 0.03 to 30 uM measured 72 hrs post infection by WST1 assay. In kind it is functional, cell-based. Background: Tetrazolium assays rely on reduction of a dye to a coloured formazan, in cell work by metabolically active cells.

Data set [2] is filed under the species Rattus norvegicus. Nature of the data set: Cytotoxicity against CD rat primary pulmonary vascular endothelial cells assessed as reduction in cell viability at 0.03 to 30 uM measured after 72 hrs by WST1 assay. In kind it is toxicity, cell-based. The method, boiled down: (§1)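 Uninfected primary CD-rat pulmonary ECs (passage <15, DMEM high glucose/10% FBS/4 mM L-glutamine, 37 °C, 5% CO2) exposed to compounds over graded ranges with 0.3% DMSO as solvent. Viability read as WST-1 metabolism.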

Data set [3] deals with Endothelial cell. Nature of the data set: Antibacterial activity against Rickettsia prowazekii str. Breinl infected in CD rat primary pulmonary vascular endothelial cells assessed as bacterial shape change at 25 ug/ml measured 72 hrs post infection by Hoechst 33258/phalloidin staining based fluorescence microscopic analysis. In kind it is functional.
The species named for data set [4] is Rattus norvegicus. The experiment in a line: Cytotoxicity against CD rat primary pulmonary vascular endothelial cells assessed as reduction in cell viability at 0.3 to 300 uM measured after 72 hrs by WST1 assay. In kind it is toxicity, cell-based. The method, boiled down:
as §1

For data set [5], the system named is Endothelial cell. The experiment in a line: Antibacterial activity against Rickettsia prowazekii str. Breinl infected in CD rat primary pulmonary vascular endothelial cells assessed as protection against bacterial infection by measuring restoration of host cell viability at 0.3 to 300 uM measured 72 hrs post infection by WST1 assay. In kind it is functional, cell-based.

Data set [6] is filed under the species Rattus norvegicus. Nature of the data set: Cytotoxicity against CD rat primary pulmonary vascular endothelial cells assessed as reduction in cell viability at 0.02 to 20 uM measured after 72 hrs by WST1 assay. In kind it is toxicity, cell-based. The method, boiled down:
as §1

Data set [7] concerns the target Methionine aminopeptidase 2 (Homo sapiens, UniProt P50579). Nature of the data set: Inhibition of recombinant full length human N-terminal GST/His6-tagged methionine aminopeptidase 2 expressed in baculovirus infected sf9 cells using methionylprolyl-p-nitroanilide as substrate preincubated for 20 mins followed by substrate addition measured for 20 mins in presence of MnCl2 by proline aminopeptidase coupled enzyme assay.

For data set [8], the species on record is Rattus norvegicus. The experiment in a line: Cytotoxicity against CD rat primary pulmonary vascular endothelial cells assessed as reduction in cell viability at 0.0075 to 7.5 uM measured after 72 hrs by WST1 assay. In kind it is toxicity, cell-based. The gist of the method:
as §1

The target of data set [9] is Methionine aminopeptidase 1 (Homo sapiens, UniProt P53582). Nature of the data set: Inhibition of recombinant full length human His-tagged methionine aminopeptidase 1 expressed in Escherichia coli BL21(DE3) using methionylprolyl-p-nitroanilide as substrate preincubated for 20 mins followed by substrate addition measured for 20 mins in presence of CoCl2 by proline aminopeptidase coupled enzyme assay.

Data set [10] is filed under the species Rattus norvegicus. The experiment in a line: Cytotoxicity against CD rat primary pulmonary vascular endothelial cells assessed as reduction in cell viability at 0.003 to 3 uM measured after 72 hrs by WST1 assay. In kind it is toxicity, cell-based. The method, boiled down:
as §1

For data set [11], the system named is Endothelial cell. The experiment in a line: Antibacterial activity against Rickettsia prowazekii str. Breinl infected in CD rat primary pulmonary vascular endothelial cells assessed as bacterial shape change at 300 uM measured 72 hrs post infection by Hoechst 33258/phalloidin staining based fluorescence microscopic analysis. In kind it is functional.
For data set [12], the species on record is Rattus norvegicus. Nature of the data set: Cytotoxicity against CD rat primary pulmonary vascular endothelial cells assessed as effect on appearance of cell monolayers at 300 uM measured after 72 hrs by Hoechst 33258/phalloidin staining based fluorescence microscopic analysis. In kind it is toxicity.
A short description of data set [13]: Antibacterial activity against Rickettsia prowazekii str. Breinl infected with 50:1 multiplicity of infection in CD rat primary pulmonary vascular endothelial cells assessed as restoration of host cell viability by measuring fold reduction in viability at 0.3 to 300 uM measured 72 hrs post infection by WST1 assay relative to control. In kind it is functional.

Data set [14] deals with Endothelial cell. The experiment in a line: Antibacterial activity against Rickettsia prowazekii str. Breinl infected in CD rat primary pulmonary vascular endothelial cells assessed as protection against bacterial infection by measuring restoration of host cell viability at 0.003 to 3 uM measured 72 hrs post infection by WST1 assay. In kind it is functional, cell-based.

The nature of data set [15]: Antibacterial activity against Rickettsia prowazekii str. Breinl infected with 50:1 multiplicity of infection in CD rat primary pulmonary vascular endothelial cells assessed as restoration of host cell viability by measuring fold reduction in viability at 0.003 to 3 uM measured 72 hrs post infection by WST1 assay relative to control. In kind it is functional.

The source made the active and inactive calls. The rule behind the calls is not given here. A value given as a limit tells only on which side of the number the result lay.

Sequence of Methionine aminopeptidase 2 (P50579 whole entry): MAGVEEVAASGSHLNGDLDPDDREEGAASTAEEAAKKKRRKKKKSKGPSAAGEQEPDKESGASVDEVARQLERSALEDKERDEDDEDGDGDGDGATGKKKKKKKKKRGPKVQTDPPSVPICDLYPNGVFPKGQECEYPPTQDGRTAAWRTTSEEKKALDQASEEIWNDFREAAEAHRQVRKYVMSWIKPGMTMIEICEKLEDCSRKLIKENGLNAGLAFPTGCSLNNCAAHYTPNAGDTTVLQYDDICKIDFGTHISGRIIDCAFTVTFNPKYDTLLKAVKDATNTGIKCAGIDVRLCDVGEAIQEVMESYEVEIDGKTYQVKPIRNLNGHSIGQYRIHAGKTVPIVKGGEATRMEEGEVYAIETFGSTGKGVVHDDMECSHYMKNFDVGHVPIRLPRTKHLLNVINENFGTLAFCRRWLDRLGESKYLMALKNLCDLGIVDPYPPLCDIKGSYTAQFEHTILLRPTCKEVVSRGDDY

Take `Oc1ccc(Cl)c2cccnc12` [CLOXYQUIN]: in data set [1], the outcome was Active. For the same compound, the Activity result in [2] was “Non-Toxic”.

Regarding `C[C@H]1c2cccc(O)c2C(=O)C2=C(O)[C@]3(O)C(=O)C(C(N)=O)=C(O)[C@@H](N(C)C)[C@@H]3[C@@H](O)[C@@H]21`, the outcome in data set [3] was Active.

On to `O=C(O)c1ccc(-c2cc(Cl)ccc2Cl)o1`, for which the Activity result in [4] is “Non-Toxic”.

With `Nc1nnc(SCc2ccc(F)cc2)[nH]1`, the result in [5] was Active. Moreover, the Activity result in data set [4] is listed as “Non-Toxic”.

With `Nc1n[nH]c(SCc2ccccc2)n1`, the result in [5] was Active. For the same compound, the Activity entry in [4] was “Non-Toxic”.

On to `O=C(O)c1ccc(-c2ccccc2Cl)o1`, for which the Activity entry in [4] was “Non-Toxic”.

In the case of `Nc1n[nH]c(SCc2ccccc2Cl)n1`, in data set [5], the result was Active. For the same compound, the Activity result in data set [4] is “Non-Toxic”.

Take `Oc1c(CN2CCOCC2)cc(Cl)c2cccnc12`: the Activity result in [6] is reported as “Non-Toxic”.

Regarding `CC(C)(C)c1ccc(CSc2nnc(N)[nH]2)cc1`, in data set [2], the Activity result is reported as “Non-Toxic”. In addition, the 50% inhibitory concentration (IC50) in [7] is over 15 µM.

In the case of `O=[N+]([O-])c1cc(CN2CCCCC2)c(O)c2ncccc12`, in data set [8], the Activity result is reported as “Non-Toxic”.

Regarding `CC(C)c1ccc(CSc2nnc(N)[nH]2)cc1`, in [2], the Activity entry is given as “Non-Toxic”.

Consider `Nc1nnc(SCc2ccc(Cl)cc2Cl)[nH]1`, for which the Activity entry in data set [2] was “Non-Toxic”.

As for `Oc1cccc2cccnc12` [OXYQUINOLINE], the outcome in data set [1] was Active. For the same compound, the 50% inhibitory concentration (IC50) in data set [9] worked out at 12.9 µM; in data set [7] it was 1.27 µM. Moreover, the Activity result in data set [2] was “Non-Toxic”.

`Cc1ccc2cccc(O)c2n1` [8-HYDROXY QUINALDINE]: in [9], the half-maximal inhibitory concentration (IC50) was over 15 µM. In addition, the Activity entry in [10] was “Non-Toxic”.

In the case of `Nc1nnc(SCc2ccc(Cl)cc2)[nH]1`, the outcome in data set [5] and in data set [11] was Active. For the same compound, the Activity result in data set [12] and in [4] was “Non-Toxic” each time. The “fold change (FC)” value in [13] is reported as 1.2.

Consider `O=[N+]([O-])c1cc(CN2CCOCC2)c(O)c2ncccc12`, for which the result in data set [14] was Active. In addition, in [15], the “fold change (FC)” value is listed as 1.2. Besides, the Activity entry in [10] is “Non-Toxic”.

`Cc1ccc(CSc2nnc(N)[nH]2)cc1`: the outcome in [5] was Active. Further, in data set [4], the Activity entry is on record as “Non-Toxic”.

On to `O=[N+]([O-])c1ccc(O)c2ncccc12` [NITROXOLINE], for which the Activity entry in [10] is listed as “Non-Toxic”.

For orientation: IC50 means the point on the concentration scale where inhibition reaches its midpoint.
